Test results reported in paper PMC10412738 (Cell reports, 2023).

Key:
[1] = system: Y79 cells; assay: Cell proliferation; format: cell-based; settings: for growth arrest following SFRP2 silencing, Wnt inhibitors: 1 μM, SFRP2 siRNA
Method in brief: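 SFRP2 or control siRNA transfected with Lipofectamine RNAiMAX, then cells given recombinant human SFRP2 at 250 ng/mL or left untreated. Proliferation tracked by IncuCyte live-cell imaging. RB383 were grown in IMDM with 10% FBS, 10 μg/mL insulin and 55 μM β-mercaptoethanol; Y79 in RPMI-1640 with 10% FBS.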

[2] = system: phosphorylated CREB (phospho-serine 133) in RB383 cells; assay: Phosphorylated CREB by immunoblotting, RB383; format: cell-based; settings: for phosphorylated CREB induction: RB383 cells, 1 μg/mL, immunoblotting
[3] = system: NOS2 RNA in RB383 cells; assay: NOS2 RNA by qRT-PCR, RB383; format: cell-based; settings: n = 3; for NOS2 RNA induction: RB383 cells, 1 μg/mL, qRT-PCR; for NOS2 RNA induction following SFRP2 silencing: 12 h
[4] = system: NO production in RB383 cells; assay: NO production, nitrate/nitrite colorimetric assay, RB383; format: cell-based; settings: n = 3; for NO production: RB383 cells, 1 μg/mL, NO in the CM; for NO production following SFRP2 silencing: CM, 12 h
Method in brief: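 Test peptides (12-mer SFRP2 binders from phage display) added to RB383 at 1 μg/mL. At the indicated time points, NO in the conditioned medium was measured by nitrite/nitrate colorimetric assay; n = 3.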

[5] = system: RB383 cells; assay: Cell proliferation; format: cell-based; settings: for inhibition of proliferation: RB383 cells, 1 μg/mL, IncuCyte
[6] = system: ARPE-19 retinal pigment epithelial cells; assay: Cell proliferation; format: cell-based, human; settings: 1 μg/mL, IncuCyte
[7] = system: retinoblastoma cells; assay: Rescue of growth inhibition following SFRP2 silencing; format: cell-based; settings: SFRP2 siRNA
Method in brief: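 Retinoblastoma cell lines transfected with SFRP2 or control siRNA (RNAiMAX), then exposed to 5 μM NS-2028 (sGC inhibitor) or 2.5 μM KT5823 (PKG inhibitor), or left untreated. Proliferation measured by IncuCyte live-cell imaging.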

[8] = system: p21 in RB383 cells; assay: p21 induction following SFRP2 silencing, immunoblotting, RB383; format: cell-based; settings: 1 μM carboxy-PTIO, 5 μM NS-2028, or 2.5 μM KT5823
Method in brief: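 In RB383 cells transfected with SFRP2 or control siRNA, treatment was none, 1 μM carboxy-PTIO, 5 μM NS-2028 or 2.5 μM KT5823. p21 protein was then assessed by SDS-PAGE immunoblotting of whole-cell lysate.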

[9] = system: SFRP1; settings: cited from earlier work
[10] = system: NO production in Y79 cells; assay: NO production, nitrate/nitrite colorimetric assay, Y79; format: cell-based; settings: 2 μM, CM and cell lysate, n = 3
Method in brief: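 Y79 retinoblastoma cells were exposed to a small-molecule SFRP inhibitor at 2 μM. At the indicated times, NO production was measured in conditioned medium and in cell lysate by nitrite/nitrate colorimetric assay. n = 3; data given as mean ± SEM.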

[11] = system: SFRP2 RNA in retinoblastoma cells; assay: SFRP2 RNA silencing in retinoblastoma; format: cell-based; settings: n = 3
[12] = biological target: Recombinant human CXADR protein (3336-CX-050, R&D Systems) (human) (UniProt P78310); assay: MST
[13] = system: CXADR; assay: Co-immunoprecipitation of SFRP2 with endogenous CXADR in 293T cells; format: binding; settings: C-terminally FLAG-tagged SFRP2, 293T cells
Method in brief: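 FLAG-tagged constructs (C-terminally FLAG-tagged SFRP2 in pcDNA3) were transfected by calcium phosphate co-precipitation into 293T cells grown in DMEM with 10% fetal bovine serum. Anti-FLAG immunoprecipitation was followed by SDS-PAGE and anti-CXADR immunoblotting for endogenous CXADR.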

[14] = system: Y79 cells; assay: Ligand-binding assay of SFRP2-FLAG to Y79 cells; settings: anti-FLAG immunoblotting after washing
Method in brief: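 C-terminally FLAG-tagged SFRP2 was secreted from transfected 293T cells. It was incubated with Y79 cells previously transfected (Lipofectamine RNAiMAX) with CXADR siRNA or control siRNA. Cells were washed to remove unbound protein and lysed. Whole-cell lysate went to SDS-PAGE and anti-FLAG immunoblotting. CXADR knockdown was confirmed by immunoblotting.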

[15] = biological target: recombinant CXADR; assay: Microscale thermophoresis of SFRP2-CXADR interaction; format: binding, human; settings: read-out: KD of SFRP2-CXADR interaction, labeled CXADR, PBS/0.005% Tween 20, 30-min incubation at room temperature, Monolith NT.115
Method in brief: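 Recombinant human CXADR was fluorescently labelled with the RED-NHS second-generation dye kit. It was mixed with recombinant human SFRP2, incubated, and loaded into capillary chips. KD was derived from microscale thermophoresis affinity analysis.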

[16] = system: CXADR-overexpressing Y79 cells; assay: Cell proliferation of CXADR-overexpressing Y79 cells; format: cell-based; settings: 250 ng/mL recombinant SFRP2
Method in brief: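 Y79 cells were infected with pCDH1-puro lentivirus (made in 293T) carrying CXADR cDNA or empty vector, then selected in 5 μg/mL puromycin for 48 h. Expression was checked by anti-CXADR immunoblot. Cells were treated with recombinant SFRP2 at 250 ng/mL or left untreated, and proliferation was monitored by IncuCyte.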

[17] = system: NO production in CXADR-overexpressing Y79 cells; assay: NO production in CXADR-overexpressing Y79 cells; format: cell-based; settings: 250 ng/mL recombinant SFRP2, n = 3

HNPFTFFGPMFY [peptide I]
inhibition of proliferation ([1]; 1 μg/mL, IncuCyte): strongly inhibited proliferation of retinoblastoma cells
phosphorylated CREB induction [2]: rapidly induced phosphorylated CREB
NOS2 RNA induction [3]: rapidly induced
NO production [4]: rapidly induced
inhibition of proliferation [5]: strongly inhibited proliferation of retinoblastoma cells
growth of ARPE-19 cells [6]: do not inhibit the growth of retinal pigment epithelial cells

CC(=O)N[C@@H](C(=O)O)C(C)(C)SN=O (racemic) [SNAP]
retinoblastoma growth, NO donor ([1]; concentrations in figure, IncuCyte): inhibited retinoblastoma growth in a dose-dependent manner

HGWASLLNYSWY [peptide II]
inhibition of proliferation ([1]; 1 μg/mL, IncuCyte): strongly inhibited proliferation of retinoblastoma cells
phosphorylated CREB induction [2]: rapidly induced phosphorylated CREB
NOS2 RNA induction [3]: rapidly induced
NO production [4]: rapidly induced
inhibition of proliferation [5]: strongly inhibited proliferation of retinoblastoma cells
growth of ARPE-19 cells [6]: do not inhibit the growth of retinal pigment epithelial cells

Nc1ncc2c(n1)CC(c1ccco1)CC2=O (stereo not drawn) [NKY80]
NOS2 RNA induction following SFRP2 silencing ([3]; RB383, 1 μM NKY80, SFRP2 siRNA): abolished NOS2 induction
NO production following SFRP2 silencing ([4]; RB383, 1 μM NKY80, SFRP2 siRNA): abolished
growth inhibition following SFRP2 silencing ([5]; RB383, 1 μM NKY80, SFRP2 siRNA): abolished

O=c1onc2n1-c1cc(Br)ccc1OC2 [NS-2028]
growth inhibition following SFRP2 silencing (rescue), sGC inhibitor ([7]; 5 μM): abolished
p21 induction following SFRP2 silencing [8]: abolished

[H]/N=C(/NC)NCCC[C@H](N)C(=O)O [L-NMMA]
growth inhibition following SFRP2 silencing (rescue), pan-NOS inhibitor ([7]; concentrations in figure): abolished growth inhibition following SFRP2 silencing

O=C(CSc1nc2c(c(=O)n1-c1ccccc1)SCC2)Nc1ccc(-c2ccccc2)cn1 [IWP-L6]
growth arrest following SFRP2 silencing, Wnt inhibitors [1]: did not rescue the growth arrest of retinoblastoma cells following SFRP2 silencing

O=S(=O)(NC1CCNCC1)c1cc(S(=O)(=O)c2ccccc2)ccc1C(F)(F)F [WAY-316606]
inhibition of SFRP1 [9]: potent inhibitor of SFRP1
inhibition of proliferation ([1]; dose range in figure, IncuCyte): efficiently inhibited retinoblastoma cell proliferation in a dose-dependent manner
NO generation [10]: rapidly induces NO generation in retinoblastoma cells

Oc1nc(-c2ccc(C(F)(F)F)cc2)nc2c1CSCC2 [XAV939]
growth arrest following SFRP2 silencing, Wnt inhibitors [1]: did not rescue the growth arrest of retinoblastoma cells following SFRP2 silencing

CC1(C)N([O])C(c2ccc(C(=O)O)cc2)=[N+]([O-])C1(C)C [carboxy-PTIO]
effect on SFRP2 silencing [11]: did not affect SFRP2 silencing
growth inhibition following SFRP2 silencing (rescue), NO scavenger ([7]; 1 μM, all five retinoblastoma cell lines): completely abolished SFRP2 silencing-induced growth inhibition in all five retinoblastoma cell lines
p21 induction following SFRP2 silencing [8]: abolished

O=S(=O)(NCCNC/C=C/c1ccc(Br)cc1)c1cccc2cnccc12 [H89]
CREB phosphorylation following SFRP2 silencing ([2]; RB383, 5 μM H89, SFRP2 siRNA, 48 h): abolished CREB phosphorylation
NOS2 RNA induction following SFRP2 silencing ([3]; RB383, 5 μM H89, SFRP2 siRNA): abolished
NO production following SFRP2 silencing ([4]; RB383, 5 μM H89, SFRP2 siRNA): abolished
growth inhibition following SFRP2 silencing ([5]; RB383, 5 μM H89, SFRP2 siRNA): abolished

COC(=O)[C@@]1(OC)C[C@H]2O[C@]1(C)n1c3ccccc3c3c4c(c5c6ccccc6n2c5c31)C(=O)N(C)C4 [KT5823]
growth inhibition following SFRP2 silencing (rescue), PKG inhibitor ([7]; 2.5 μM): abolished
p21 induction following SFRP2 silencing [8]: abolished

B1: Recombinant human SFRP2 protein (6838-FR-025, R&D Systems) (ligand)
chain: LFLFGQPDFSYKRSNCKPIPANLQLCHGIEYQNMRLPNLLGHETMKEVLEQAGAWIPLVMKQCHPDTKKFLCSLFAPVCLDDLDETIQPCHSLCVQVKDRCAPVMSAFGFPWPDMLECDRFPQDNDLCIPLASSDHLLPATEEAPKVCEACKNKNDDDNDIMETLCKNDFALKIKVKEITYINRDTKIILETKSKTIYKLNGVSERDLKKSVLWLKDSLQCTCEEMNDINAPYLVMGQKQGGELVITSVKRWQKGQREFKRISRSIRKLQC
Kd [12]: 11.9 nM

B2: SFRP2-FLAG: C-terminally FLAG-tagged SFRP2 produced by transfection in 293T cells (protein)
chain: B1 chain
modifications: left off: FLAG, C-terminal, kept
co-immunoprecipitation with CXADR [13]: specifically co-immunoprecipitated with CXADR
SFRP2-FLAG binding to Y79 cells [14]: bound to Y79 cells, and this binding was abolished by siRNA-mediated silencing of CXADR

B3: recombinant SFRP2: Recombinant human SFRP2 protein (R&D Systems) (protein)
chain: B1 chain
modifications: left off: FLAG, C-terminal, kept
Kd [15]: 11.9 nM
proliferation of CXADR-overexpressing cells [16]: rescue of proliferation
NO generation in CXADR-overexpressing cells [17]: rapidly abolished
